Laboratory results as given in ChEMBL document CHEMBL2401626 (J Med Chem, 2013).
Activity calls are given as the source filed them. The calls are words filed in the database; no cut-off is given here.

Assays:
[1] = molecular target: T1, Amyloid-beta precursor protein (Homo sapiens, UniProt P05067); test: Inhibition of Cu2+-induced amyloid beta (1 to 42) aggregation (unknown origin) at 50 uM after 24 hrs by thioflavin T fluorescence assay relative to untreated control
How it was run: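 Aβ1−42 (25 μM final) in 20 μM HEPES pH 6.6, 150 μM NaCl, with Cu2+ (25 μM final) and compound (50 μM final). Incubated at 37 °C for 24 h, then diluted into 50 mM glycine−NaOH pH 8.0 with 5 μM ThT. Fluorescence read at ex 450/em 485 nm after 5 min; inhibition calculated as (1 − IFi/IFc) × 100 after background subtraction.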

[2] = molecular target: T1, Amyloid-beta precursor protein; test: Induction of disaggregation of self-mediated amyloid beta (1 to 42) fibril (unknown origin) at 25 uM after 24 hrs by thioflavin T fluorescence assay relative to control
[3] = molecular target: T1, Amyloid-beta precursor protein; test: Induction of disaggregation of self-mediated amyloid beta (1 to 42) fibril (unknown origin) at 25 uM after 24 hrs by transmission electron microscopic analysis
[4] = molecular target: T1, Amyloid-beta precursor protein; conditions: at 20 µM
[5] = molecular target: T1, Amyloid-beta precursor protein; test: Induction of disaggregation of Cu2+-induced amyloid beta (1 to 42) fibril (unknown origin) at 50 uM after 24 hrs by thioflavin T fluorescence assay relative to control
How it was run: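 Aβ1−42 (25 μM final) in 20 μM HEPES pH 6.6, 150 μM NaCl, preincubated with Cu2+ (25 μM) for 24 h at 37 °C. Compound (50 μM final) then added for another 24 h at 37 °C. Sample diluted into 50 mM glycine−NaOH pH 8.0 with 5 μM ThT; fluorescence read after 5 min at ex 450/em 485 nm.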

[6] = Antioxidant activity assessed as trolox equivalent of AAPH radical scavenging activity at 10 uM preincubated for 10 mins followed by AAPH challenge measured every min for 120 mins by ORAC-FL assay; assay type: functional
How it was run: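 Test compound and fluorescein (70 nM final) in 75 mM phosphate buffer pH 7.4, preincubated 10 min at 37 °C, then AAPH (40 mM solution) added. Fluorescence read every minute for 120 min (ex 485/em 520 nm). Curves normalized to buffer blank. […] Triplicate wells, at least three independent runs.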

[7] = molecular target: T1, Amyloid-beta precursor protein
[8] = Permeability of the compound at 100 ug/mL after 10 hrs by PAMPA; assay type: ADME; conditions: read-out: permeability
How it was run: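 PAMPA-BBB: filter coated with porcine brain lipid in dodecane (20 mg/mL); acceptor is PBS/EtOH 7:3. Compound taken from 5 mg/mL DMSO stock and diluted to 100 μg/mL final in PBS/EtOH, then incubated 10 h at 25 °C. Acceptor concentration measured by UV at five wavelengths, four wells, at least three runs; Pe calculated by equation.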

SH-SY5Y = test: Antioxidant activity in human SH-SY5Y cells assessed as decrease in t-BuOOH-induced intracellular ROS production at 2.5 to 10 uM incubated for 24 hrs prior to t-BuOOH challenge measured after 30 mins by DCFHDA-based fluorescence assay; assay type: functional, cell-based
How it was run: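 SH-SY5Y cells (DMEM, 10% FCS, 37 °C, 5% CO2) seeded 1 × 10^4/well and grown 24 h. Compound added for 24 h; Trolox control at 5, 10, 20 μM. Cells are then washed, loaded with 5 μM DCFH-DA in PBS for 30 min, and challenged with 0.1 mM t-BuOOH for 30 min. Fluorescence read at ex 485/em 535 nm. Result is % of control by formula; three independent experiments in sextuplicate.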

[9] = molecular target: T1, Amyloid-beta precursor protein; test: Induction of disaggregation of Cu2+-induced amyloid beta (1 to 42) fibril (unknown origin) at 50 uM after 24 hrs by transmission electron microscopic analysis
How it was run: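 Cu2+-induced fibrils formed from Aβ1−42 (25 μM) with Cu2+ (25 μM) at 37 °C for 24 h in HEPES pH 6.6/NaCl, then treated with compound (50 μM) at 37 °C for 24 h. Aliquots placed on carbon-coated grid for 2 min, stained with 1% uranyl acetate for 2 min, and imaged by TEM.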

[10] = Metal chelating activity of the compound assessed as Zn2+ complex formation at 20 uM after 30 mins by UV-vis spectrometry; assay type: functional
How it was run: (§1)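 Absorption spectra of compound (20 μM final) alone or with metal salt (40 μM final; CuSO4, FeSO4 or ZnCl2) after 30 min in 20% ethanol/buffer (20 mM HEPES, 150 mM NaCl, pH 7.4). Recorded at room temperature by UV−vis.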

[11] = Metal chelating activity of the compound assessed as Cu2+ complex formation by Job's method; assay type: functional
How it was run: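 Job's method: solutions held at constant total compound + CuSO4 concentration with varied mole fraction, in ethanol/HEPES buffer pH 7.4. UV absorbance change plotted against mole fraction; stoichiometry taken from the intersection of the straight lines.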

[12] = molecular target: T1, Amyloid-beta precursor protein; test: Inhibition of Cu2+-induced amyloid beta (1 to 42) aggregation (unknown origin) at 50 uM after 24 hrs by transmission electron microscopic analysis
How it was run: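 Aβ1−42 (25 μM) with Cu2+ (25 μM) and compound (50 μM) in HEPES pH 6.6/150 μM NaCl, incubated at 37 °C for 24 h. Aliquots put on carbon-coated grid for 2 min, stained with 1% uranyl acetate for 2 min, and imaged by TEM.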

[13] = Metal chelating activity of the compound assessed as Fe2+ complex formation at 20 uM after 30 mins by UV-vis spectrometry; assay type: functional; how it was run: as §1
[14] = Metal chelating activity of the compound assessed as Fe3+ complex formation at 20 uM after 30 mins by UV-vis spectrometry; assay type: functional
[15] = molecular target: T1, Amyloid-beta precursor protein; test: Inhibition of amyloid beta (1 to 42) fibril formation (unknown origin) at 20 uM after 24 hrs by transmission electron microscopic analysis
How it was run: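 Aβ1−42 (25 μM) incubated with compound (20 μM) at 37 °C for 24 h in 10 mM phosphate pH 7.4. Grid loaded for 2 min, stained with 1% uranyl acetate for 2 min, and imaged by TEM.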

[16] = Metal chelating activity of the compound assessed as Cu2+ complex formation at 20 uM after 30 mins by UV-vis spectrometry; assay type: functional; how it was run: as §1
Acetylcholinesterase = Acetylcholinesterase (Electrophorus electricus, UniProt O42275); test: Inhibition of electric eel AChE using acetylthiocholine chloride as substrate preincubated for 15 mins followed by substrate addition measured every 1 min by Ellman's method
Chain of Acetylcholinesterase (O42275 whole entry): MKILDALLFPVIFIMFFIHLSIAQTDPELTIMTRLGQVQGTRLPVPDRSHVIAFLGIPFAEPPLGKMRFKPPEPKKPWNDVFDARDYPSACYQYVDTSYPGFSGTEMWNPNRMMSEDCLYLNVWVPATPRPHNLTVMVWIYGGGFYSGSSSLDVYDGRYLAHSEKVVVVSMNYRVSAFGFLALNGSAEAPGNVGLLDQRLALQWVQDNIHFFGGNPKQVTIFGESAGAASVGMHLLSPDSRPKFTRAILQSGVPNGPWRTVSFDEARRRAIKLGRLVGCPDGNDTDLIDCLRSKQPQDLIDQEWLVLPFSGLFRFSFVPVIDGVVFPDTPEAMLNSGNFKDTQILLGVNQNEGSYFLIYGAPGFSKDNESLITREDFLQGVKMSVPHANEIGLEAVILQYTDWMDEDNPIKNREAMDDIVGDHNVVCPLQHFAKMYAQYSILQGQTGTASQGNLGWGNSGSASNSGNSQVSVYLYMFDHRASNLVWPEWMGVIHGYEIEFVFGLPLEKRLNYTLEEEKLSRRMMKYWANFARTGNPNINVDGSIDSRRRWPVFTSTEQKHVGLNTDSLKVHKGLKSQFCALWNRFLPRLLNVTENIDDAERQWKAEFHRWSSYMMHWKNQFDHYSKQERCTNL
How it was run: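 Ellman method in 0.1 M potassium phosphate buffer, pH 8.0, 1 mL assay containing DTNB and thiocholine substrate (each 50 μL of 0.01 M stock). Enzyme (AChE stock 2.0 units/mL) preincubated with compound 15 min at 37 °C, then substrate added. A412 read at 1 min intervals at 37 °C. Each concentration in triplicate. IC50 from at least three experiments.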

T1 sequence (P05067 whole entry): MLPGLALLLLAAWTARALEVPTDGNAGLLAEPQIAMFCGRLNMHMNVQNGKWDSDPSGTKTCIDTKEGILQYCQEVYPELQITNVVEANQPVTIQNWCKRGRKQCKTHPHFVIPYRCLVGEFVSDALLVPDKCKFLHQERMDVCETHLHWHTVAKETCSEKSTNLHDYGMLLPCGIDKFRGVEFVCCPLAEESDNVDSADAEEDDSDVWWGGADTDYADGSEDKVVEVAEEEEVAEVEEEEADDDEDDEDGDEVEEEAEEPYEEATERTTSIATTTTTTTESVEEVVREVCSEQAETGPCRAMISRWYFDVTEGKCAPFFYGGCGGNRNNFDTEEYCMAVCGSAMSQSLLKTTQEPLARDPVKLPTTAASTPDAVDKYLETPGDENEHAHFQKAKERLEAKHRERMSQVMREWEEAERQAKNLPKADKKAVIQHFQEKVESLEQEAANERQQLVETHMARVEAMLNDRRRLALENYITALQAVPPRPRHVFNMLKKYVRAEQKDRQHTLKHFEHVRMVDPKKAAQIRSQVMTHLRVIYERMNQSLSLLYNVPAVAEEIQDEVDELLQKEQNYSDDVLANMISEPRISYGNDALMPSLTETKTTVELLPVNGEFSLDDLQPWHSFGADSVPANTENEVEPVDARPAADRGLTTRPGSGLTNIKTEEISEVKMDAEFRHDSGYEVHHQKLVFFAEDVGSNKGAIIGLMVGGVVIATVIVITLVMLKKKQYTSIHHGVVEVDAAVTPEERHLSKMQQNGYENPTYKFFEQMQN

In the case of Oc1ccc(/C=C/c2cc(O)cc(O)c2)cc1, the inhibition [1] is reported as 78.9%, the Activity [2] is reported as 61% and the Activity [3] is reported as “Active”. The inhibition [4] was 69.7% and the Activity [5] was 86.4%.

Compound COc1cc(/C=C/c2ccc(NCc3ccccc3OC)cc2)cc(OC)c1 has an Activity [6] of 3.67 equiv and an inhibition [4] of 6.9%.

COc1cc(/C=C/c2ccc(NCc3cc(NC(C)C)ccc3O)cc2)cc(OC)c1 gave an Activity [6] of 2.73 equiv, an IC50 [7] of 18.4 µM and an inhibition [4] of 50.2%.

With COc1ccc(/C=C/c2ccc(NCc3cc(N(C)C)ccc3O)cc2)cc1 the Activity [6] was 2.37 equiv, the IC50 [7] was 12.2 µM and the inhibition [4] was 71.2%.

With COc1cc(/C=C/c2ccc(NCc3ccc(OC)cc3O)cc2)cc(OC)c1 the Activity [6] was 3.32 equiv and the inhibition [4] was 3.98%.

COc1cc(/C=C/c2ccc(NCc3cc(N(C)C)ccc3O)cc2)cc(OC)c1.Cl gave a Papp at 10 h, 100 ug/mL [8] of 7.13 ×10⁻⁶ cm/s.

With Oc1c(I)cc(Cl)c2cccnc12 the inhibition [1] was 70.9%, the Activity [2] was 16.5% and the Activity [3] was “Active”. It also gave an inhibition [4] of 37.8% and an Activity [5] of 41%.

For COc1cc(/C=C/c2ccc(NCc3cc(N(C)C)ccc3O)cc2)cc(OC)c1, the Activity (SH-SY5Y) was “Active”, the inhibition [1] was 87.5% and the Activity [9] was “Active”. For the same compound, the Activity [10] was “Active”, the Activity [6] was 4.72 equiv and the Activity [2] was 67%. The Activity [11] was “Active”, the Activity [3] was “Active” and the inhibition [12] was “Active”. For the same compound, the inhibition [4] was 79.5%, the Activity [13] was “Active” and the Activity [14] was “Active”. For the same compound, the inhibition [15] was “Active”, the Activity [16] was “Active” and the Activity [5] was 88.8%.

In the case of Oc1cc(O)cc(/C=C/c2ccc(NCc3ccccc3O)cc2)c1, the Activity [6] is reported as 6.27 equiv, the IC50 [7] is reported as 10.2 µM and the inhibition [4] is reported as 68.1%.

In the case of CN(C)c1ccc(O)c(CNc2ccc(/C=C/c3cc(O)cc(O)c3)cc2)c1, the Activity (SH-SY5Y) is reported as “Active”, the inhibition [1] is reported as 94.2% and the Activity [9] is reported as “Active”. For the same compound, the Activity [10] was “Active”, the Activity [6] was 4.7 equiv and the Activity [2] was 82%. The Activity [11] was “Active”, the Activity [3] was “Active” and the inhibition [12] was “Active”. For the same compound, the inhibition [4] was 78.1%, the Activity [13] was “Active” and the Activity [14] was “Active”. The inhibition [15] was “Active”, the Activity [16] was “Active” and the Activity [5] was 85.9%.

In the case of CCCNc1ccc(O)c(CNc2ccc(/C=C/c3cc(OC)cc(OC)c3)cc2)c1, the Activity [6] is reported as 2.91 equiv, the IC50 [7] is reported as 13.1 µM and the inhibition [4] is reported as 62.5%.

C#CCN[C@@H]1CCc2ccc(OC(=O)N(C)CC)cc21 [LADOSTIGIL] showed an IC50 (Acetylcholinesterase) of 50 µM.

COc1cc(/C=C/c2ccc(NCc3ccccc3O)cc2)cc(OC)c1 gave an Activity [6] of 3.67 equiv and an inhibition [4] of 20.7%.

With CN(C)c1ccc(O)c(CNc2ccc(/C=C/c3cc(O)cc(O)c3)cc2)c1.Cl the Papp at 10 h, 100 ug/mL [8] was 2.55 ×10⁻⁶ cm/s.

For CN(C)c1ccccc1CNc1ccc(/C=C/c2cc(O)cc(O)c2)cc1, the Activity [6] was 3.57 equiv, the IC50 [7] was 14.2 µM and the inhibition [4] was 62.4%.

Compound COc1cc(/C=C/c2ccc(NCc3ccccc3N(C)C)cc2)cc(OC)c1 has an Activity [6] of 5.87 equiv and an inhibition [4] of 7.17%.

With COc1cc(/C=C/c2ccc(NCc3cc(NCC(C)C)ccc3O)cc2)cc(OC)c1 the Activity [6] was 4.51 equiv, the IC50 [7] was 10.3 µM and the inhibition [4] was 67%.

In the case of COc1cc(/C=C/c2ccc(NCc3cccc(OC)c3O)cc2)cc(OC)c1, the Activity [6] is reported as 4.54 equiv and the inhibition [4] is reported as 18.1%.

In the case of COc1cc(/C=C/c2ccc(NCc3c[nH]c4ccccc34)cc2)cc(OC)c1, the Activity [6] is reported as 3.67 equiv and the inhibition [4] is reported as 24.1%.

With O=[N+]([O-])c1ccc(O)c(CNc2ccc(/C=C/c3cc(O)cc(O)c3)cc2)c1 the Activity [6] was 4.23 equiv, the IC50 [7] was 7.06 µM and the inhibition [4] was 71.5%.

In the case of COc1cc(/C=C/c2ccc(NCc3cc[nH]c3)cc2)cc(OC)c1, the Activity [6] is reported as 3.51 equiv and the inhibition [4] is reported as 13.6%.

For CN(C)c1ccc(/C=C/c2ccc(NCc3cc(N(C)C)ccc3O)cc2)cc1, the Activity [6] was 3.86 equiv, the IC50 [7] was 10.7 µM and the inhibition [4] was 69.1%.

Work on COc1cc(/C=C/c2ccc(NCc3cc([N+](=O)[O-])ccc3O)cc2)cc(OC)c1 yielded an Activity [6] of 2.51 equiv and an inhibition [4] of 46.5%.

Oc1cc(O)cc(/C=C/c2ccc(NCc3cccc(O)c3O)cc2)c1 showed an Activity [6] of 3.26 equiv, an IC50 [7] of 7.87 µM and an inhibition [4] of 78.8%.

COc1cc(/C=C/c2ccc(NCc3cc(Cl)ccc3O)cc2)cc(OC)c1 gave an Activity [6] of 4.12 equiv and an inhibition [4] of 31.3%.
